Legend:
[1] = target: T1, Malate dehydrogenase, mitochondrial (Sus scrofa, UniProt P00346); assay: Ability to inhibit mitochondrial malate dehydrogenase
T1 sequence (P00346 whole entry): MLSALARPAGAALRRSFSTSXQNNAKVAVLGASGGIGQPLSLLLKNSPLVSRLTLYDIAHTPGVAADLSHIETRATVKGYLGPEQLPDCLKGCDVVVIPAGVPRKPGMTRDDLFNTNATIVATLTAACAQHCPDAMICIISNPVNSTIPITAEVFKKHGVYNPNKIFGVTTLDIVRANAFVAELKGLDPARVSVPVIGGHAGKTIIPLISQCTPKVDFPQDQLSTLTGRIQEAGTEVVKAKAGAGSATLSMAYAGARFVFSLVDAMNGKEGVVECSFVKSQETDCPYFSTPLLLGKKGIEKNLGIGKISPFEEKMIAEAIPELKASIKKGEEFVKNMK
In short: (§1)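 Pig heart enzyme (cytoplasmic or mitochondrial form), diluted in 0.05 M Tris pH 7.4 with 1% BSA to give 0.022–0.027 OD/min at 340 nm. Cuvette holds 0.05 M Tris pH 8.4, L-malate, NAD+ and Me2SO ± inhibitor. Equilibrated at 25 °C, then started with enzyme. Five inhibitor concentrations in triplicate; I50 from least-squares dose-response line.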

[2] = target: T2, Malate dehydrogenase, cytoplasmic (Sus scrofa, UniProt P11708); assay: Ability to inhibit cytoplasmic malate dehydrogenase; in short: as §1
T2 sequence (P11708 whole entry): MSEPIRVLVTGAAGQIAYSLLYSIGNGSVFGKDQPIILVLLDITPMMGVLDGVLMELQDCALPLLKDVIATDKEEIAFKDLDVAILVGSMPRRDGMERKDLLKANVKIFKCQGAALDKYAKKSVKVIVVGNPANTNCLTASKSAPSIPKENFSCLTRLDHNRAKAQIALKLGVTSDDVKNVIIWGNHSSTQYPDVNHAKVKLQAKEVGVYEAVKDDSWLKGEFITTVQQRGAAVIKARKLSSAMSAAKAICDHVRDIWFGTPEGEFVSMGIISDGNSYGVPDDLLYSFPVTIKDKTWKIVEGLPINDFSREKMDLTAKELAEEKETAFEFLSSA

Row | IC50 [1] | IC50 [2] | SMILES
1 | 2.45 µM | 81.3 µM | O=C(O)c1cnc2cc(OCCOc3ccc(Oc4ccccc4)cc3)ccc2c1O
2 | 2.19 µM | 72.4 µM | O=C(O)c1cnc2cc(OCCc3ccc4ccccc4c3)ccc2c1O
3 | 39.8 µM |  | O=C(O)c1cnc2cc(OCc3ccc(F)cc3)ccc2c1O
4 | 6.76 µM |  | O=C(O)c1cnc2cc(OCc3ccc(Br)cc3)ccc2c1O
5 | 1.58 µM |  | O=C(O)c1cnc2cc(OCCOc3ccc4ccccc4c3)ccc2c1O
6 | 2.51 µM | 91.2 µM | O=C(O)c1cnc2cc(OCCc3ccc(Br)cc3)ccc2c1O
7 | 5.13 µM |  | O=C(O)c1cnc2cc(OCCOc3ccc(Br)cc3)ccc2c1O
8 | 60.3 µM |  | O=C(O)c1cnc2cc(OCCOc3ccccc3)ccc2c1O
9 | 18.2 µM |  | O=C(O)c1cnc2cc(OCCOc3ccc(F)cc3)ccc2c1O
10 | 14.8 µM |  | O=C(O)c1cnc2cc(OCCc3ccc(F)cc3)ccc2c1O
11 | 38 µM | 155 µM | O=C(O)c1cnc2cc(OCCc3ccccc3)ccc2c1O

Second part, the compound before the results:

Row | SMILES | IC50 [1] | IC50 [2]
12 | O=C(O)c1cnc2cc([N+](=O)[O-])ccc2c1O | 1910 µM | 1200 µM
13 | O=C(O)c1cnc2cc(OCCc3ccc(Oc4ccccc4)cc3)ccc2c1O | 1.82 µM | 61.7 µM
14 | O=C(O)c1cnc2cc(O)ccc2c1O | 490 µM | 955 µM
15 | NC(=O)c1ccc2c(O)c(C(=O)O)cnc2c1 | 741 µM | 603 µM
16 | O=C(O)c1cnc2cc(OCc3ccc(Oc4ccccc4)cc3)ccc2c1O | 1.48 µM | 30.9 µM
17 | CS(=O)(=O)c1ccc2c(O)c(C(=O)O)cnc2c1 | 661 µM | 437 µM
18 | O=C(O)c1cnc2cc(S(=O)(=O)O)ccc2c1O | 2140 µM | 3090 µM
19 | CC(=O)c1ccc2c(O)c(C(=O)O)cnc2c1 | 912 µM | 912 µM
20 | NS(=O)(=O)c1ccc2c(O)c(C(=O)O)cnc2c1 | 955 µM | 692 µM
21 | O=C(O)c1cnc2cc(OCc3ccc(Cl)c(Cl)c3)ccc2c1O | 4.79 µM | 
22 | O=C(O)c1cnc2cc(Cl)ccc2c1O | 3630 µM | 4680 µM
23 | O=C(O)c1cnc2cc(F)ccc2c1O | 10500 µM | 11000 µM
24 | O=C(O)c1cnc2cc(OCc3cccc4ccccc34)ccc2c1O | 13.2 µM | 
25 | O=C(O)c1cnc2cc(OCc3c(Cl)c(Cl)c(Cl)c(Cl)c3Cl)ccc2c1O | 4.79 µM | 
26 | O=C(O)c1cnc2cc(OCc3ccccc3)ccc2c1O | 32.4 µM | 
27 | O=C(O)c1cnc2cc(OCc3ccc4ccccc4c3)ccc2c1O | 4.07 µM | 
28 | CN(C)c1ccc2c(O)c(C(=O)O)cnc2c1 | 479 µM | 372 µM
29 | O=C(O)c1ccc2c(O)c(C(=O)O)cnc2c1 | 1070 µM | 1290 µM
